# In ChEMBL document CHEMBL3616437, “Thiazole compounds with activity against Cryptococcus gattii and Cryptococcus neoformans in vitro” (Eur J Med Chem, 2015):
# pIC50: −log10 of the molar value.
# Experiments:
# Cryptococcus neoformans [1] = assay: Antifungal activity against Cryptococcus neoformans ATCC 24067 after 48 to 72 hrs by broth microdilution method; assay type: functional
# Method in brief: (§1)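 CLSI M27-A3 broth microdilution. Isolates subcultured twice on SDA, 48 h at 35°C. Saline suspension adjusted to 70% transmittance at 530 nm, then diluted to 1-5 x10^3 cells/mL in RPMI with L-glutamine, 0.165 M MOPS, pH 7.0. Compounds in DMSO, tested at […]. 35°C for 48-72 h. MIC read visually as the lowest concentration giving an optically clear well.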
# Vero = assay: Cytotoxicity against African green monkey Vero cells assessed as cell viability measured after 48 hrs by MTT assay; assay type: cell-based; details: Chlorocebus sabaeus
# Method in brief: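 VERO cells in D-MEM with 5% FBS, used up to 20 passages. Seeded 1 x 10^4 cells/well, pre-incubated 24 h at 37°C. Exposed 48 h at 37°C, 5% CO2, to eight nonserial dilutions from 100 to 0.0128 µM, with 0.5% DMSO control. MTT reduction read-out, corrected for background and blank. IC50 reported as median with 95% CI. Triplicate, two independent experiments.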
# [2] = Cytotoxicity against C57BL/6 mouse peritoneal macrophages assessed as cell viability measured after 48 hrs by MTT assay; assay type: cell-based; details: C57BL/6, Peritoneal macrophage cell
# Method in brief: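 Thioglycollate-elicited peritoneal macrophages from male C57BL/6 mice, 6–8 weeks old, in RPMI with 10% FBS. Seeded 1 x 10^5 cells/well, pre-incubated 24 h at 37°C. Exposed 48 h at 37°C, 5% CO2, to eight nonserial dilutions from 100 to 0.0128 µM, with 0.5% DMSO control. MTT read-out, % inhibition versus DMSO control. IC50 reported as median with 95% CI. Triplicate, two independent experiments.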
# [3] = Selectivity index, ratio of IC50 for African green monkey Vero cells to MIC for Cryptococcus neoformans ATCC 24067; assay type: toxicity, cell-based
# [4] = Selectivity index, ratio of IC50 for C57BL/6 mouse peritoneal macrophages to MIC for Cryptococcus neoformans ATCC 24067
# Method in brief: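 SI = IC50/MIC. Thioglycollate-elicited peritoneal macrophages from C57BL/6 mice are seeded at 1 x 10^5/well. They are exposed for 48 h at 37°C to eight concentrations from 100 to 0.0128 µM. Viability read by MTT versus 0.5% DMSO control, triplicate in two experiments.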
# [5] = system: Cryptococcus bacillisporus; assay: Antifungal activity against Cryptococcus gattii ATCC 32608 after 48 to 72 hrs by broth microdilution method; assay type: functional
# Method in brief: (§2)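 CLSI M27-A3 broth microdilution in RPMI with L-glutamine, buffered to pH 7.0 with 0.165 M MOPS. Colonies grown twice on SDA, 48 h at 35°C. Inoculum set to 70% transmittance at 530 nm, then diluted to 1-5 x10^3 cells/mL. Test agents dissolved in DMSO, serially diluted, tested at 0.1 to 62.5 µM. Plates held at 35°C for 48-72 h. MIC is the lowest concentration giving an optically clear well, read visually against drug-free growth controls.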
# [6] = system: Cryptococcus gattii species complex; assay: Antifungal activity against Cryptococcus gattii 23/10993 after 48 to 72 hrs by broth microdilution method; assay type: functional, Cryptococcus bacillisporus; method in brief: as §2
# [7] = system: Cryptococcus gattii species complex; assay: Antifungal activity against Cryptococcus gattii L28/02 after 48 to 72 hrs by broth microdilution method; assay type: functional, Cryptococcus bacillisporus; method in brief: as §2
# [8] = system: Cryptococcus gattii species complex; assay: Antifungal activity against Cryptococcus gattii 547/OTTI-97-PI-10 after 48 to 72 hrs by broth microdilution method; assay type: functional, Cryptococcus bacillisporus; method in brief: as §2
# [9] = system: Cryptococcus gattii species complex; assay: Antifungal activity against Cryptococcus gattii 135L/03 after 48 to 72 hrs by broth microdilution method; assay type: functional, Cryptococcus bacillisporus; method in brief: as §2
# [10] = system: Cryptococcus gattii species complex; assay: Antifungal activity against Cryptococcus gattii 196L/03 after 48 to 72 hrs by broth microdilution method; assay type: functional, Cryptococcus bacillisporus; method in brief: as §2
# [11] = system: Cryptococcus gattii species complex; assay: Antifungal activity against Cryptococcus gattii L27/01 after 48 to 72 hrs by broth microdilution method; assay type: functional, Cryptococcus bacillisporus; method in brief: as §2
# [12] = system: Cryptococcus gattii species complex; assay: Antifungal activity against Cryptococcus gattii ICB181 after 48 to 72 hrs by broth microdilution method; assay type: functional, Cryptococcus bacillisporus; method in brief: as §2
# [13] = system: Cryptococcus gattii species complex; assay: Antifungal activity against Cryptococcus gattii L24/01 after 48 to 72 hrs by broth microdilution method; assay type: functional, Cryptococcus bacillisporus; method in brief: as §2
# [14] = system: Cryptococcus gattii species complex; assay: Antifungal activity against Cryptococcus gattii LMM818 after 48 to 72 hrs by broth microdilution method; assay type: functional, Cryptococcus bacillisporus; method in brief: as §2
# [15] = system: Cryptococcus gattii species complex; assay: Antifungal activity against Cryptococcus gattii 1913ER after 48 to 72 hrs by broth microdilution method; assay type: functional, Cryptococcus bacillisporus; method in brief: as §2
# Cryptococcus neoformans [16] = assay: Antifungal activity against Cryptococcus neoformans ATCC 28957 after 48 to 72 hrs by broth microdilution method; assay type: functional; method in brief: as §1
# Cryptococcus neoformans [17] = assay: Antifungal activity against Cryptococcus neoformans ATCC 62066 after 48 to 72 hrs by broth microdilution method; assay type: functional
# Cryptococcus neoformans [18] = assay: Antifungal activity against Cryptococcus neoformans CN31 after 48 to 72 hrs by broth microdilution method; assay type: functional; method in brief: as §1
# Cryptococcus neoformans [19] = assay: Antifungal activity against Cryptococcus neoformans 96806 after 48 to 72 hrs by broth microdilution method; assay type: functional; method in brief: as §1
# Cryptococcus neoformans [20] = assay: Antifungal activity against Cryptococcus neoformans 5396 after 48 to 72 hrs by broth microdilution method; assay type: functional; method in brief: as §1
# Cryptococcus neoformans [21] = assay: Antifungal activity against Cryptococcus neoformans LMM820 after 48 to 72 hrs by broth microdilution method; assay type: functional; method in brief: as §1
# Cryptococcus neoformans [22] = assay: Antifungal activity against Cryptococcus neoformans F10 after 48 to 72 hrs by broth microdilution method; assay type: functional; method in brief: as §1
# Cryptococcus neoformans [23] = assay: Antifungal activity against Cryptococcus neoformans 28JF after 48 to 72 hrs by broth microdilution method; assay type: functional; method in brief: as §1
# Cryptococcus neoformans [24] = assay: Antifungal activity against Cryptococcus neoformans VM-MCMMPI after 48 to 72 hrs by broth microdilution method; assay type: functional; method in brief: as §1
# Cryptococcus neoformans [25] = assay: Antifungal activity against Cryptococcus neoformans 27JF after 48 to 72 hrs by broth microdilution method; assay type: functional; method in brief: as §1
# Cryptococcus neoformans [26] = assay: Antifungal activity against Cryptococcus neoformans WP after 48 to 72 hrs by broth microdilution method; assay type: functional; method in brief: as §1
smiles,measurement,setting,value
c1ccc(-c2csc(NN=C3CCCC3)n2)cc1,MIC,Cryptococcus neoformans [1],1.9 µM
same,pIC50,Vero,< 4.00
same,pIC50,[2],< 4.00
same,selectivity ratio,[3],29
same,Ratio,[4],29
same,MFC,[5],3.9 µM
same,MIC,[5],2.2 µM
same,MFC,[6],3.9 µM
same,MIC,[6],2.9 µM
same,MFC,[7],3.9 µM
same,MIC,[7],2.7 µM
same,MFC,[8],7.8 µM
same,MIC,[8],1.9 µM
same,MFC,[9],3.9 µM
same,MIC,[9],3.1 µM
same,MFC,[10],7.8 µM
same,MIC,[10],2.2 µM
same,MFC,[11],1.9 µM
same,MIC,[11],1.5 µM
same,MFC,[12],1.9 µM
same,MIC,[12],1 µM
same,MFC,[13],7.8 µM
same,MIC,[13],1.7 µM
same,MFC,[14],3.9 µM
same,MIC,[14],3.4 µM
same,MFC,[15],7.8 µM
same,MIC,[15],1 µM
same,MFC,Cryptococcus neoformans [16],7.8 µM
same,MIC,Cryptococcus neoformans [16],2.2 µM
same,MFC,Cryptococcus neoformans [17],3.9 µM
same,MIC,Cryptococcus neoformans [17],1.2 µM
same,MFC,Cryptococcus neoformans [18],1.9 µM
same,MIC,Cryptococcus neoformans [18],1.9 µM
same,MFC,Cryptococcus neoformans [19],7.8 µM
same,MIC,Cryptococcus neoformans [19],1.9 µM
same,MFC,Cryptococcus neoformans [20],0.9 µM
same,MIC,Cryptococcus neoformans [20],1.2 µM
same,MFC,Cryptococcus neoformans [21],3.9 µM
same,MIC,Cryptococcus neoformans [21],2.2 µM
same,MFC,Cryptococcus neoformans [22],7.8 µM
same,MIC,Cryptococcus neoformans [22],2.2 µM
same,MFC,Cryptococcus neoformans [23],1.9 µM
same,MIC,Cryptococcus neoformans [23],2.6 µM
same,MFC,Cryptococcus neoformans [24],7.8 µM
same,MIC,Cryptococcus neoformans [24],1.6 µM
same,MFC,Cryptococcus neoformans [25],7.8 µM
same,MIC,Cryptococcus neoformans [25],3.2 µM
same,MFC,Cryptococcus neoformans [26],3.9 µM
same,MIC,Cryptococcus neoformans [26],3.2 µM
C[C@@H]1[C@H](O)[C@@H](C)/C=C/C=C/C=C/C=C/C=C/C=C/C=C/[C@H](O[C@@H]2O[C@H](C)[C@@H](O)[C@H](N)[C@@H]2O)C[C@@H]2O[C@](O)(C[C@@H](O)C[C@@H](O)[C@H](O)CC[C@@H](O)C[C@@H](O)CC(=O)O[C@H]1C)C[C@H](O)[C@H]2C(=O)O [AMPHOTERICIN B],MIC,Cryptococcus neoformans [1],0.09 µM
same,pIC50,Vero,< 4.00
same,pIC50,[2],4.27
same,selectivity ratio,[3],206
same,Ratio,[4],109.81
same,MFC,[5],0.9 µM
same,MIC,[5],0.14 µM
same,MFC,[6],0.1 µM
same,MIC,[6],0.08 µM
same,MFC,[7],0.1 µM
same,MIC,[7],0.08 µM
same,MFC,[8],0.1 µM
same,MIC,[8],0.04 µM
same,MFC,[9],0.5 µM
same,MIC,[9],0.14 µM
same,MFC,[10],0.2 µM
same,MIC,[10],0.04 µM
same,MFC,[11],0.1 µM
same,MIC,[11],0.08 µM
same,MFC,[12],0.9 µM
same,MIC,[12],0.12 µM
same,MFC,[13],0.1 µM
same,MIC,[13],0.04 µM
same,MFC,[14],0.2 µM
same,MIC,[14],0.14 µM
same,MFC,[15],0.1 µM
same,MIC,[15],0.08 µM
same,MFC,Cryptococcus neoformans [16],0.22 µM
same,MIC,Cryptococcus neoformans [16],0.04 µM
same,MFC,Cryptococcus neoformans [17],0.22 µM
same,MIC,Cryptococcus neoformans [17],0.03 µM
same,MFC,Cryptococcus neoformans [18],0.45 µM
same,MIC,Cryptococcus neoformans [18],0.08 µM
same,MFC,Cryptococcus neoformans [19],0.45 µM
same,MIC,Cryptococcus neoformans [19],0.09 µM
same,MFC,Cryptococcus neoformans [20],0.11 µM
same,MIC,Cryptococcus neoformans [20],0.06 µM
same,MFC,Cryptococcus neoformans [21],0.22 µM
same,MIC,Cryptococcus neoformans [21],0.06 µM
same,MFC,Cryptococcus neoformans [22],0.11 µM
same,MIC,Cryptococcus neoformans [22],0.06 µM
same,MFC,Cryptococcus neoformans [23],0.22 µM
same,MIC,Cryptococcus neoformans [23],0.11 µM
same,MFC,Cryptococcus neoformans [24],0.22 µM
same,MIC,Cryptococcus neoformans [24],0.07 µM
same,MFC,Cryptococcus neoformans [25],0.45 µM
same,MIC,Cryptococcus neoformans [25],0.07 µM
same,MFC,Cryptococcus neoformans [26],0.22 µM
same,MIC,Cryptococcus neoformans [26],0.09 µM
OC(Cn1cncn1)(Cn1cncn1)c1ccc(F)cc1F [FLUCONAZOLE],MIC,Cryptococcus neoformans [1],7.8 µM
same,pIC50,Vero,< 4.00
same,pIC50,[2],< 4.00
same,selectivity ratio,[3],15.7
same,Ratio,[4],15.74
same,MFC,[5],62.5 µM
same,MIC,[5],13 µM
same,MFC,[6],> 62.5 µM
same,MIC,[6],13 µM
same,MFC,[7],> 62.5 µM
same,MIC,[7],26 µM
same,MFC,[8],> 62.5 µM
same,MIC,[8],13 µM
same,MFC,[9],31.3 µM
same,MIC,[9],7.8 µM
same,MFC,[10],> 62.5 µM
same,MIC,[10],26 µM
same,MFC,[11],> 62.5 µM
same,MIC,[11],41.7 µM
same,MFC,[12],62.5 µM
same,MIC,[12],10.4 µM
same,MFC,[13],> 62.5 µM
same,MIC,[13],13 µM
same,MFC,[14],> 62.5 µM
same,MIC,[14],20.8 µM
same,MFC,[15],> 62.5 µM
same,MIC,[15],13 µM
same,MFC,Cryptococcus neoformans [16],62.5 µM
same,MIC,Cryptococcus neoformans [16],3.2 µM
same,MFC,Cryptococcus neoformans [17],> 62.5 µM
same,MIC,Cryptococcus neoformans [17],13 µM
same,MFC,Cryptococcus neoformans [18],31.2 µM
same,MIC,Cryptococcus neoformans [18],6.5 µM
same,MFC,Cryptococcus neoformans [19],> 62.5 µM
same,MIC,Cryptococcus neoformans [19],31.2 µM
same,MFC,Cryptococcus neoformans [20],62.5 µM
same,MIC,Cryptococcus neoformans [20],23.4 µM
same,MFC,Cryptococcus neoformans [21],62.5 µM
same,MIC,Cryptococcus neoformans [21],13 µM
same,MFC,Cryptococcus neoformans [22],> 62.5 µM
same,MIC,Cryptococcus neoformans [22],10.4 µM
same,MFC,Cryptococcus neoformans [23],> 62.6 µM
same,MIC,Cryptococcus neoformans [23],7.8 µM
same,MFC,Cryptococcus neoformans [24],15.6 µM
same,MIC,Cryptococcus neoformans [24],11.7 µM
same,MFC,Cryptococcus neoformans [25],> 62.5 µM
same,MIC,Cryptococcus neoformans [25],10.4 µM
same,MFC,Cryptococcus neoformans [26],> 62.5 µM
same,MIC,Cryptococcus neoformans [26],15.6 µM
